Yeast fitness data for 167 variants are collected here from the RNAGym collection of RNA variant scans (doi:10.1126/science.aae0568).

B1: tRNA (parent)
chain: GUUCCGUUGGCGUAAUGGUAACGCGUCUCCCUCCUAAGGAGAAGACUGCGGGUUCGAGUCCCGUACGGAACG

This sample holds only a part of the variants without activity. A value given as a limit tells only on which side of the number the result lay.

In the data set the parent is B1. In words: yeast fitness relative to wild type (ratio to wild type); higher = fitter; tRNA-Arg(CCU), competitive growth, 37 C, YPD. The procedure, abridged: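 Start and end populations of a pooled competition were compared by 100-nucleotide paired-end sequencing of gene amplicons. The Saccharomyces cerevisiae strains carried tRNA-Arg(CCU) gene variants at the native genomic locus, synthesised with a 3% per-site mutation rate at 69 sites, and competed in YPD at 37°C for 24 hours in six parallel replicates. Darwinian fitness relative to wild type was based on the change in genotype frequencies. Genotypes required ≥ 100 starting reads, and estimates < 0.5 were set to 0.5.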
Turning to C11U A36G C46U, the yeast fitness was 0.77.

C29A C30G G38U: the yeast fitness is not above 0.5. Under A36G C61G A69G stands 0.56; under G10C U16G C31A U32G A45G, not above 0.5. For the variant A36U A57C, the yeast fitness was determined as 0.528.

Turning to C4U G41C G48A C61A, the yeast fitness was not above 0.5. Then A14C U19A A21G C31U, with not above 0.5. Under G39C G48C C62G stands not above 0.5; under C5U U19C G56C U59A A65G, not above 0.5. Then U2C G12A A15G A43U C62G, with not above 0.5; and G9C G23A A40C G41A C55G, with not above 0.5. For the variant C49A U53C C62G, the yeast fitness was determined as 0.598.

Regarding C24U C34G A69U, the yeast fitness came to 0.506. Then C4U U26C C31A C49G G63C A69U, with not above 0.5; and U2G U13A C22U C61U C66U, with not above 0.5; and C34U G51C G58C, with not above 0.5.

Take C29A G67C: the yeast fitness amounted to 0.646. Take C24G G48C A57G G68C: the yeast fitness is not above 0.5.

Turning to G6A G18C C30G C34A A37C C61U A65U, the yeast fitness was not above 0.5. On to C5U A14U C31G G63A, for which the yeast fitness is 0.575. Under A20C U64G stands 0.746; under C49G U59G, 0.635; under C4G U16C, 0.806. Then U32G A57C C62U, with 0.555; and C22A G51C A57U, with 0.624. Then C11U A15C C27A G39C G63U U64A, with not above 0.5. C5U U13A C29A C31G: the yeast fitness was not above 0.5. With U8C G12A C29U U35G C62U, the yeast fitness was not above 0.5. Take G6A G12A C27G G68C A70U: the yeast fitness worked out at 0.549.

As to G17C G25C G50A U59C G68A, the yeast fitness is not above 0.5. Turning to G25A A45U C62A, the yeast fitness came to 0.54. Under U7A G38A G52C A57C stands not above 0.5. Under G6C C31A A36C G44A A57U C66A stands not above 0.5. In the case of C11U A20G U35A, the yeast fitness is not above 0.5.

Consider A14G G41A U47A C62A, for which the yeast fitness was not above 0.5. On to A14U A21G, for which the yeast fitness was determined as 0.584.

Regarding G12A A15G A70U, the yeast fitness worked out at 0.682. For the variant C22A G23C C49G C60U, the yeast fitness is not above 0.5. Then U8A G67A, with 0.586. Regarding C30G A37C A45G, the yeast fitness amounted to 0.633.

For the variant U7G U54C, the yeast fitness turned out to be 0.905. For C4A A14C C60G C66U G68A, the yeast fitness is 0.561. Then U19G G38C, with 0.637; and C29U C34U G41A G67A A70U, with not above 0.5; and A21U A42C C62G, with not above 0.5. Under U19C G50A C55A A65U stands not above 0.5. For the variant U2A C5A G48C C55G C66A, the yeast fitness is not above 0.5.

Regarding C4U A20U A40U G67C, the yeast fitness was not above 0.5. As to G10C C55U G56C, the yeast fitness is not above 0.5. Under U8C U13C A36U G38A A65C stands not above 0.5; under A20G A21G C34G C61U A70C, not above 0.5. Take C33U G39C: the yeast fitness was 0.622. Take G39A G44A: the yeast fitness amounted to 0.846.

Take U16A G17A C66G A70U: the yeast fitness turned out to be 0.634. As to U35C G68C, the yeast fitness was found to be 0.644. With U35C G68U, the yeast fitness was 0.657. For the variant C5U A45C A70G, the yeast fitness was found to be 0.76. Then G17U U35C A37U A57C, with not above 0.5; and C24G A69C, with 0.617; and G12A U35C G48C, with not above 0.5. Under C4U A15G G23A C34G stands not above 0.5. In the case of U53C A57C A65U, the yeast fitness is not above 0.5. Then C11G C24G G51C, with 0.611; and A14G U28C U32C C33U G56A, with not above 0.5. Then C5U C33U A36C U54C, with not above 0.5; and A15G C30G A43U C62A, with 0.611. Then U2A C24U A70C, with 0.894; and G25A A70G, with 1.04.

In the case of U7C G41A A42C G50C G63A A70G, the yeast fitness stood at 0.555. Then G12A A15G C24A A36U C61U G67U, with 0.761; and C4A A21C A70C, with not above 0.5. Then G18A C22U A40C G68C, with not above 0.5. Under C5A U13A C30U A45C stands not above 0.5. Take C27U U35C A43C A69U: the yeast fitness is 0.62. Then C11U A15G C46U, with 0.961. Under C24G C31U stands 0.571.

As for G6A U19G G52A, the yeast fitness was 0.606. In the case of G10A C31U A65U, the yeast fitness was determined as 0.566. Regarding C24A A42G, the yeast fitness is 0.548.

For the variant G12A A42G C66G G67C, the yeast fitness was not above 0.5. Under G6A A14G C31U A36G stands not above 0.5. Under C29G A43G U64C stands not above 0.5; under C11G C27U C34U, not above 0.5.

For C11A G44C C46A U53A G63C, the yeast fitness was found to be 0.866. Regarding C29U G58A A69U, the yeast fitness came out at 0.754. On to C24G G25C C30G U32C G67C, for which the yeast fitness was not above 0.5. Then C11U U53C, with 0.652; and C4U A14G A45C G63C, with not above 0.5. Under U16C C55G stands 0.669; under C22G C49A G56C G58C C60G, 0.605.

As to C24G A36C C49U A70C, the yeast fitness was not above 0.5.

For U8A A40C C46U, the yeast fitness is not above 0.5. Then U13C G17A A43U, with 0.523.

For the variant C4A C30A A40G, the yeast fitness is 0.74.

Take A15G U54A G63C: the yeast fitness was determined as 0.631. Then A57C C60U, with 0.552.

For G9A C46G U53C A65G, the yeast fitness is not above 0.5. For A21G C61G G67A, the yeast fitness was not above 0.5. Under G9C A14C U16C C27U C29A C33G C66A stands 0.577; under A15G C24G G52A C66G G67A, not above 0.5; under G25A C46A, 0.876.

For C4U A37U C66A, the yeast fitness came out at 0.542.

For the variant A14G C24U C49U, the yeast fitness turned out to be 0.675. With A20G C29A C34G A42C C49G G68A, the yeast fitness was not above 0.5.

Consider G52A A57G, for which the yeast fitness was found to be 0.852. With G12C G56C, the yeast fitness was determined as 0.694. Then C24A G48A U53G G67C, with not above 0.5. Then G52A A70U, with 0.767; and U2C A42U, with 0.937. Then U7A G10A A15U, with 0.568; and U26C C31U A43G, with 1.12. On to A45U C62U C66U, for which the yeast fitness came out at 0.704. As for C4U G68U, the yeast fitness came to 0.888.

Regarding C5A G17A G44C, the yeast fitness is 0.532.

With G17C G56A, the yeast fitness is 0.709. For the variant A36G C49U U64C G68C, the yeast fitness is not above 0.5. Then G6A A42G C61G C66A, with not above 0.5; and G9A G41A, with 1.02. Then U3G G18A U28A, with 0.613; and U8C C33U A70U, with not above 0.5. As to A43U A70U, the yeast fitness came to 1.06. Consider C55A A57G U64A, for which the yeast fitness was not above 0.5. For A20C C24G U64C, the yeast fitness is 0.56. Under G17A C24A C49U stands not above 0.5; under A40C G68A, 0.933; under C5A C31U A37C, 0.561.

As for A15U C49U, the yeast fitness is 0.731.

On to C4A C33U A65C, for which the yeast fitness is not above 0.5. Then G9A C29G U53G, with not above 0.5; and A14C A36G C62U, with not above 0.5; and U3A A20U C31G, with 0.535.

As to C31A A37G G38A A40G, the yeast fitness is not above 0.5. Then A40C U59A, with 0.801; and A14C G18C U28A C30G A43G A57G C60U A65C G67U, with 0.557; and G10C C33A A36U U53A U54A, with not above 0.5. Then C4A C11U C22A G23C A40G, with not above 0.5; and C27G G44C A45G U64A, with not above 0.5. Under C46A C49G stands 0.746; under C62G C66A, not above 0.5; under U7C C31G C34U C55U G58A C61U G68C, not above 0.5. Turning to U16G C61U A69C, the yeast fitness was found to be 0.644. Regarding C5U U7G A40G A57U, the yeast fitness is not above 0.5.

Turning to U3A C4G U8A C49G, the yeast fitness was not above 0.5. Under U2A A21U C27U U28C C62G stands not above 0.5. On to C4A G17A G41A A69U, for which the yeast fitness was not above 0.5.

As to U26A A42G, the yeast fitness was 0.891.

Turning to U54A C62A, the yeast fitness was 0.595. Turning to G25A A42C, the yeast fitness was 0.868.

U19A C30G A43C U47C U54C: the yeast fitness is not above 0.5. Then C29A C49U, with 0.627. Take A15G U26G A57G: the yeast fitness worked out at 0.611.

On to U13G A20U A65C, for which the yeast fitness was 0.594. As to U19A C30U G38C U53G, the yeast fitness was not above 0.5. Under C60U C62A stands not above 0.5; under C5A A15G A36G, not above 0.5; under C4U G38C C61U C66U, not above 0.5. With C24G C33G G51A U53A G56A G67C, the yeast fitness was 0.541.

For the variant C11A G25C C29U U54C A65C A70U, the yeast fitness was not above 0.5. Under U16C G50A stands 0.799; under U8C C46U, 1.03; under G9C U16C G51C, not above 0.5. Then A15G C29U A43C A69U, with 0.536.

A14U A43U: the yeast fitness came out at 0.721. Then A20G A42C, with 1.05; and U32G G39C C62G G68A, with not above 0.5.

Take U26C G56C A57C A70U: the yeast fitness was not above 0.5. Under U13G C22U C31A stands 0.552.
